A short description of experiment [1]: Inhibition of recombinant p56 Lck tyrosine kinase expressed in insect cells. Summed up:
(§1)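 His-tagged recombinant Lck made in insect cells by baculovirus and purified on nickel affinity resin. Kinase buffer is 20 mM MOPS pH 7 with 10 mM MgCl2, and the test compound is present. It is stopped after 10 min with TCA/pyrophosphate then BSA. Enolase is precipitated at 4 °C, filtered and counted by scintillation.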

A short description of experiment [2]: Inhibition of Human PBL (T cell) proliferation. The following applies: Homo sapiens. The format is functional. In a few lines:
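Normal human peripheral blood T cells are added with test compound and anti-CD28 (E.3) antibody to wells precoated with anti-CD3 mAb (G19-4). After 3 days [3H]-thymidine is added, and after further incubation the cells are harvested and incorporation is counted by scintillation.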

Experiment [3] in a line: Binding affinity for recombinant p56 Lck tyrosine kinase expressed in insect cells. Summed up:
as §1

The results in this text go back to ChEMBL document CHEMBL1138736, “Imidazoquinoxaline Src-family kinase p56Lck inhibitors: SAR, QSAR, and the discovery of (S)-N-(2-chloro-6-methylphenyl)-2-(3-methyl-1-piperazinyl)imidazo- [1,5-a]pyrido[3,2-e]pyrazin-6-amine (BMS-279700) as a potent and orally active inhibitor with excellent in vivo antiinflammatory activity” (J Med Chem, 2004).

In general, IC50 refers to the point on the concentration scale where inhibition reaches its midpoint. For the molecule `Cc1cccc(Cl)c1Nc1nc2ccc(N(C)C[C@@H](O)CO)nc2n2cncc12`, the IC50 in experiment [1] was 0.007 µM; in experiment [2], 0.3 µM.

`CC1=NN(C)C2C1N=C(Nc1c(C)cccc1Cl)c1cnc(C)n12` (configuration not stated): in experiment [1], the IC50 was over 0.78 µM.

As for `COc1ncc2c(n1)nc(Nc1c(C)cccc1Cl)c1cncn12`, the IC50 in experiment [1] was over 0.78 µM.

Consider `Cc1cccc(Cl)c1Nc1nc2ccc(N3CCN(C)CC3)nc2n2cncc12`, for which the IC50 in experiment [1] came out at 0.001 µM; in experiment [2] it was 0.4 µM.

For the molecule `Cc1cccc(Cl)c1Nc1nc2cccnc2n2cncc12`, the IC50 in experiment [1] is 0.03 µM.

With `Cc1cccc(Cl)c1Nc1nc2ccc(N3C[C@@H](C)N[C@@H](C)C3)nc2n2cncc12`, the IC50 in experiment [1] was determined as 0.002 µM; in experiment [2] it was 0.4 µM.

In the case of `Cc1cccc(Cl)c1Nc1nc2cnccc2n2cncc12`, the IC50 in experiment [1] was found to be 0.077 µM.

As for `COc1ccc2nc(Nc3c(C)cccc3Cl)c3cncn3c2n1`, the concentration for half-maximal inhibition (IC50) was found to be 0.019 µM in experiment [1] and 1.8 µM in experiment [2].

In the case of `Cc1cccc(Cl)c1Nc1nc2cnc(N3C[C@@H](C)N[C@@H](C)C3)cc2n2cncc12`, the IC50 in experiment [1] turned out to be 0.029 µM.

The molecule `COc1cc2c(cc1NCCN(C)C)nc(Nc1c(C)cccc1Cl)c1cncn12` returned an IC50 in experiment [2] of 0.194 µM.

For `Cc1cccc(Cl)c1Nc1nc2ccc(Cl)nc2n2cncc12`, the IC50 in experiment [1] amounted to 0.025 µM.

`Cc1cccc(Cl)c1Nc1nc2ccc(N(C)CCN(C)C)nc2n2cncc12`: in experiment [1], the IC50 stood at 0.071 µM.

As to `Cc1cccc(Cl)c1Nc1nc2ccc(N3CC[C@@H](O)C3)nc2n2cncc12`, the IC50 in experiment [1] came to 0.008 µM; in experiment [2], 0.73 µM.

Consider `Cc1cccc(Cl)c1Nc1nc2ccc(-n3ccnc3)nc2n2cncc12`, for which the values for the IC50 in experiment [1] and in experiment [2] were 0.005 µM and 0.47 µM, respectively.

In the case of `Cc1cccc(Cl)c1Nc1nc2ccc(N3CCCCC3)nc2n2cncc12`, in experiment [1], the IC50 was 0.007 µM.

On to `Cc1cccc(Cl)c1Nc1nc2cc(N3CCNCC3)ncc2n2cncc12`, for which, in experiment [1], the IC50 turned out to be 0.163 µM.

For `Cc1cccc(Cl)c1Nc1nc2ccc(N3CC[C@H](N)C3)nc2n2cncc12`, the values for the IC50 in experiment [1] and in experiment [2] were 0.006 µM and 0.37 µM, respectively.

Regarding `Cc1cccc(Cl)c1Nc1nc2ccc(N(CCO)CCO)nc2n2cncc12`, the IC50 in experiment [1] amounted to 0.004 µM; in experiment [2], 0.62 µM.

With `Cc1cccc(Cl)c1Nc1nc2ccc(N(C)C[C@H](O)CO)nc2n2cncc12`, the IC50 was 0.013 µM in experiment [1] and 0.63 µM in experiment [2].

In turn, `Brc1ccccc1Nc1nc2ccccc2n2cncc12` gave an IC50 in experiment [2] of 17 µM.

As to `Cc1cccc(Cl)c1Nc1nc2ccc(N(C)C)nc2n2cncc12`, the IC50 in experiment [1] came out at 0.001 µM; in experiment [2], 1.2 µM. The Log IC50 in experiment [3] came to 3 µM.

With `Cc1cccc(Cl)c1Nc1nc2ccc(N3CCCNCC3)nc2n2cncc12`, the IC50 in experiment [1] was 0.006 µM; in experiment [2] it was 0.54 µM.

On to `Cc1cccc(Cl)c1Nc1nc2ccc(N3CCOCC3)nc2n2cncc12`, for which the IC50 in experiment [1] worked out at 0.001 µM; in experiment [2], 1.9 µM.

Turning to `Cc1cccc(Cl)c1Nc1nc2ccc(N(C)CCO)nc2n2cncc12`, the IC50 in experiment [1] was determined as 0.003 µM; in experiment [2] it was 0.62 µM.

`Cc1cccc(Cl)c1Nc1nc2cc(N(C)CCN(C)C)ncc2n2cncc12`: the IC50 in experiment [1] came out at 0.24 µM.

In the case of `Cc1cccc(Cl)c1Nc1nc2ccc(N3CC[C@@H](N)C3)nc2n2cncc12`, the IC50 worked out at 0.007 µM in experiment [1] and 0.31 µM in experiment [2].

`Cc1cccc(Cl)c1Nc1nc2ccc(N3CC[C@H](O)C3)nc2n2cncc12`: the IC50 in experiment [1] was determined as 0.004 µM; in experiment [2] it was 0.34 µM.

As for `Cc1cccc(Cl)c1Nc1nc2ccc(N3C[C@@H](O)[C@H](O)C3)nc2n2cncc12`, the IC50 in experiment [1] was 0.005 µM; in experiment [2], 0.44 µM.

On to `Cc1cccc(Cl)c1Nc1nc2ccc(N3C[C@H](O)[C@@H](O)C3)nc2n2cncc12`, for which the results for the IC50 in experiment [1] and in experiment [2] were 0.013 µM and over 2 µM, respectively.

Take `Cc1cccc(Cl)c1Nc1nc2ccc(N3CCN[C@H](CO)C3)nc2n2cncc12`: the IC50 came out at 0.003 µM in experiment [1] and 0.18 µM in experiment [2].

Turning to `Cc1cccc(Cl)c1Nc1nc2ccc(N3CCN[C@H](C)C3)nc2n2cncc12`, the concentration for half-maximal inhibition (IC50) was 0.002 µM in experiment [1] and 0.24 µM in experiment [2].

On to `Cc1cccc(Cl)c1Nc1nc2ccc(N3CCN[C@@H](CO)C3)nc2n2cncc12`, for which the figures for the IC50 in experiment [1] and in experiment [2] were 0.005 µM and 0.27 µM, respectively.

On to `Cc1cccc(Cl)c1Nc1nc2ccc(N3CCN(CCN(C)C)CC3)nc2n2cncc12`, for which the IC50 in experiment [1] worked out at 0.002 µM; in experiment [2], 0.25 µM.

Consider `Cc1cccc(Cl)c1Nc1nc2ccncc2n2cncc12`, for which the IC50 in experiment [1] stood at 1.4 µM.

`COc1cc2nc(Nc3c(C)cccc3Cl)c3cncn3c2cc1OC` yielded an IC50 in experiment [2] of 0.67 µM.

With `Cc1cccc(Cl)c1NC1=NC2N=CN(C)C2n2c1cnc2C` (configuration not stated), the IC50 in experiment [1] was over 0.78 µM.

For the molecule `Cc1cccc(C)c1Nc1nc2ccc(N3CCNCC3)nc2n2cncc12`, the results for the IC50 in experiment [1] and in experiment [2] were 0.001 µM and 0.23 µM, respectively.

On to `Cc1cccc(Cl)c1Nc1nc2ccc(NCCO)nc2n2cncc12`, for which the IC50 was found to be 0.003 µM in experiment [1] and 0.49 µM in experiment [2].

In the case of `Cc1cccc(Cl)c1Nc1nc2ccc(N3CCN(CCO)CC3)nc2n2cncc12`, the figures for the IC50 in experiment [1] and in experiment [2] were 0.009 µM and 0.24 µM, respectively.

With `Cc1cccc(C)c1Nc1nc2ncccc2n2cncc12`, the IC50 in experiment [1] stood at 0.15 µM.

The molecule `COc1ccc2c(c1)nc(Nc1c(C)cccc1Cl)c1cncn12` gave an IC50 in experiment [2] of 2.6 µM.

On to `Cc1cccc(Cl)c1Nc1nc2ccccc2n2cncc12`, for which the figures for the IC50 in experiment [1] and in experiment [2] were 0.009 µM and 5 µM, respectively.

Regarding `CCN(CC)c1ccc2nc(Nc3c(C)cccc3Cl)c3cncn3c2n1`, the values for the IC50 in experiment [1] and in experiment [2] were 0.002 µM and 2.1 µM, respectively.

For `Cc1cccc(Cl)c1Nc1nc2cc(N(C)CCN3CCOCC3)ncc2n2cncc12`, the IC50 in experiment [1] amounted to 0.103 µM.

As for `Cc1cccc(Cl)c1Nc1nc2ncccc2n2cncc12`, the IC50 in experiment [1] amounted to 0.09 µM.
